According to ChEMBL document CHEMBL5321217, “Identification of pyrrolo[3',4':3,4]cyclohepta[1,2-d][1,2]oxazoles as promising new candidates for the treatment of lymphomas” (Eur J Med Chem, 2023):
Active and inactive are the calls of the source. The calls are words filed in the database; no cut-off is given here.

Tests used:
HCC 2998 = test: Antiproliferative activity against human HCC 2998 cells assessed as growth inhibition incubated for 72 hrs by MTT assay; assay type: functional
Tubulin = test: Inhibition of tubulin assembly (unknown origin); assay type: protein-complex assay, Homo sapiens
VL51 [1] = test: Induction of cell cycle arrest in human VL51 cells assessed as accumulation of cells at G2/M phase at 1 uM incubated for 24 hrs by PI staining based flow cytometry analysis; assay type: functional
Procedure, shortened: (§1)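 Seeding in 6-well plates, 2 mL medium: A549 5×10^4, CCRF-CEM 2.5×10^5, VL51 2.0×10^5. 24 h treatment, A549 detached with trypsin-EDTA. Cells fixed in 70% ice-cold ethanol, PI-labelled, analysed by flow cytometry. Mean of two independent experiments.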

SR = test: Antiproliferative activity against human SR cells assessed as growth inhibition incubated for 72 hrs by MTT assay; assay type: functional
MDA-MB-231 = test: Antiproliferative activity against human MDA-MB-231 cells assessed as growth inhibition incubated for 72 hrs by MTT assay; assay type: functional
786-0 = test: Antiproliferative activity against human 786-0 cells assessed as growth inhibition incubated for 72 hrs by MTT assay; assay type: functional
VL51 [2] = test: Antiproliferative activity against human VL51 cells assessed as reduction in cell proliferation at 1 uM measured after 72 hrs by MTT assay relative to control; assay type: functional; set-up: scale not given: the % may be the effect or the level left
Procedure, shortened: (§2)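 Single-dose 1 μM screen in lymphoma cells (RPMI-1640, 20% FBS; 5,000–10,000 cells/well), 72 h at 37 °C, 5% CO2, DMSO ≤0.1%. MTT for 4 h, SDS lysis, absorbance at 570 nm. Proliferation expressed as percent of untreated control.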

KM12 = test: Antiproliferative activity against human KM12 cells assessed as growth inhibition incubated for 72 hrs by MTT assay; assay type: functional
VL51 [3] = test: Induction of apoptosis in human VL51 cells assessed as increase in apoptotic cells incubated for 48 hrs by annexin V-FITC and PI staining based flow cytometry analysis; assay type: functional, cell-based; settings: dose 1-5 µM
Procedure, shortened: (§3)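 Cells exposed to several concentrations for 48 h, then stained with annexin V-FITC and PI and read by flow cytometry (FL1/FL3). Apoptotic cells = annexin V-positive plus annexin V/PI double-positive. Mean of three independent experiments.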

[4] = Antiproliferative activity against human MINO cells assessed as reduction in cell proliferation at 1 uM measured after 72 hrs by MTT assay relative to control; assay type: functional; set-up: scale not given: the % may be the effect or the level left
Procedure, shortened: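 Single-dose screen at 1 μM for 72 h at 37 °C, 5% CO2 (DMSO ≤0.1%). Cells in RPMI-1640 with 20% FBS, seeded at 5,000–10,000 cells/well. MTT added for 4 h, SDS lysis, A570 read with medium-only blanks. Percent proliferation relative to untreated cells, run in triplicate.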

[5] = Cytotoxicity against PHA-induced human PBL cells assessed as inhibition of cell growth measured after 72 hrs by MTT assay; assay type: toxicity, cell-based; settings: PHA-induced human peripheral blood lymphocytes (PBL)
VL51 [6] = test: Induction of cell cycle arrest in human VL51 cells assessed as accumulation of cells at M phase by measuring p-Histone H3 positive cells incubated for 24 hrs by PI staining based flow cytometry analysis; assay type: functional; settings: dose 0.5-1 µM
BT-549 = test: Antiproliferative activity against human BT-549 cells assessed as growth inhibition incubated for 72 hrs by MTT assay; assay type: functional
RPMI-8226 = test: Antiproliferative activity against human RPMI-8226 cells assessed as growth inhibition incubated for 72 hrs by MTT assay; assay type: functional
COLO 205 = test: Antiproliferative activity against human COLO 205 cells assessed as growth inhibition incubated for 72 hrs by MTT assay; assay type: functional
MOLT-4 = test: Antiproliferative activity against human MOLT-4 cells assessed as growth inhibition incubated for 72 hrs by MTT assay; assay type: functional
RXF 393 = test: Antiproliferative activity against human RXF 393 cells assessed as growth inhibition incubated for 72 hrs by MTT assay; assay type: functional
SK-MEL-5 = test: Antiproliferative activity against human SK-MEL-5 cells assessed as growth inhibition incubated for 72 hrs by MTT assay; assay type: functional
A498 = test: Antiproliferative activity against human A498 cells assessed as growth inhibition incubated for 72 hrs by MTT assay; assay type: functional
MDA-MB-468 = test: Antiproliferative activity against human MDA-MB-468 cells assessed as growth inhibition incubated for 72 hrs by MTT assay; assay type: functional
UACC-62 = test: Antiproliferative activity against human UACC-62 cells assessed as growth inhibition incubated for 72 hrs by assay; assay type: functional
CCRF-CEM = test: Induction of apoptosis in human CCRF-CEM cells assessed as increase in apoptotic cells incubated for 48 hrs by annexin V-FITC and PI staining based flow cytometric analysis; assay type: functional, cell-based; settings: dose 1-5 µM; procedure, shortened: as §3
A549 [7] = test: Antiproliferative activity against human A549 cells assessed as growth inhibition incubated for 72 hrs by MTT assay; assay type: functional
SW-620 = test: Antiproliferative activity against human SW-620 cells assessed as growth inhibition incubated for 72 hrs by MTT assay; assay type: functional
ACHN = test: Antiproliferative activity against human ACHN cells assessed as growth inhibition incubated for 72 hrs by MTT assay; assay type: functional
A549 [8] = test: Induction of cell cycle arrest in human A549 cells assessed as reduction in accumulation of cells at S phase at 1 uM incubated for 24 hrs by PI staining based flow cytometry analysis; assay type: functional; procedure, shortened: as §1
SU-DHL10 = test: Antiproliferative activity against human SU-DHL-10 cells assessed as reduction in cell proliferation at 1 uM measured after 72 hrs by MTT assay relative to control; assay type: functional; set-up: scale not given: the % may be the effect or the level left; procedure, shortened: as §2
OVCAR-8 = test: Antiproliferative activity against human OVCAR-8 cells assessed as growth inhibition incubated for 72 hrs by MTT assay; assay type: functional
A549 [9] = test: Induction of cell cycle arrest in human A549 cells assessed as accumulation of cells at G2/M phase at 1 uM incubated for 24 hrs by PI staining based flow cytometry analysis; assay type: functional; procedure, shortened: as §1
SF-539 = test: Antiproliferative activity against human SF-539 cells assessed as growth inhibition incubated for 72 hrs by MTT assay; assay type: functional
SK-OV-3 = test: Antiproliferative activity against human SK-OV-3 cells assessed as growth inhibition incubated for 72 hrs by MTT assay; assay type: functional
HT-29 = test: Antiproliferative activity against human HT-29 cells assessed as growth inhibition incubated for 72 hrs by MTT assay; assay type: functional
MDA-MB-435 = test: Antiproliferative activity against human MDA-MB-435 cells assessed as growth inhibition incubated for 72 hrs by MTT assay; assay type: functional
[10] = Antiproliferative activity against human MINO cells assessed as cell growth inhibition measured after 72 hrs by MTT assay; assay type: functional, cell-based
Procedure, shortened: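 Lymphoma cells in RPMI-1640 with 20% FBS, seeded at 5,000–10,000 cells/well depending on doubling time. Exposed for 72 h at 37 °C, 5% CO2 to a 1:2 serial dilution from 0 to 10 μM (DMSO ≤0.1%). MTT from a 5 mg/mL stock was added for 4 h, cells were lysed with 25% SDS, and A570 was read against medium-only blanks. IC50 from triplicate assays.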

MCF7 = test: Antiproliferative activity against human MCF7 cells assessed as growth inhibition incubated for 72 hrs by MTT assay; assay type: functional
HOP-92 = test: Antiproliferative activity against human HOP-92 cells assessed as growth inhibition incubated for 72 hrs by MTT assay; assay type: functional

Structure (SMILES) | GI50 (HCC 2998) [nM] | IC50 (Tubulin) [nM] | Activity (VL51 [1]) | GI50 (SR) [nM] | GI50 (MDA-MB-231) [nM] | GI50 (786-0) [nM] | Activity (VL51 [2]) [%] | GI50 (KM12) [nM] | Activity (VL51 [3]) | Activity [4] [%] | IC50 at 72 h [5] [nM] | Activity (VL51 [6]) | GI50 (BT-549) [nM] | GI50 (RPMI-8226) [nM] | GI50 (COLO 205) [nM] | GI50 (MOLT-4) [nM] | GI50 (RXF 393) [nM] | GI50 (SK-MEL-5) [nM] | GI50 (A498) [nM] | GI50 (MDA-MB-468) [nM] | further results
COc1ccc(Cn2cc3c(c2-c2cc(OC)c(OC)c(OC)c2)CCCc2cnoc2-3)cc1 | 1610 | > 20000 | Active | 360 | 2540 | 670 | >50 | 690 | Dose-Dependent Effect | >50 | > 10000 | Dose-Dependent Effect | 480 | 1560 | 1450 | 800 | 660 | 2000 | 690 | 560 | GI50 (UACC-62): 910 nM; Activity (CCRF-CEM): Dose-Dependent Effect; GI50 (A549 [7]): 2340 nM; GI50 (SW-620): 470 nM; GI50 (ACHN): 900 nM; Activity (A549 [8]): Active; Activity (SU-DHL10): >50%; GI50 (OVCAR-8): 4300 nM; Activity (A549 [9]): Active; GI50 (SF-539): 700 nM; GI50 (SK-OV-3): 4180 nM; GI50 (HT-29): 1130 nM; GI50 (MDA-MB-435): 230 nM; IC50 [10]: 900 nM; GI50 (MCF7): 440 nM; GI50 (HOP-92): 1270 nM
COc1ccc(Cn2cc3c(c2-c2cc(OC)c(OC)c(OC)c2)CCCc2cnoc2-3)cc1N | 1660 | 18000 | Active | 360 | 1150 | 520 | >50 | 560 | Dose-Dependent Effect | >50 | > 10000 | Dose-Dependent Effect | 250 | 610 | 380 | 650 | 450 | 1130 | 360 | 650 | GI50 (UACC-62): 430 nM; Activity (CCRF-CEM): Dose-Dependent Effect; GI50 (A549 [7]): 950 nM; GI50 (SW-620): 430 nM; GI50 (ACHN): 690 nM; Activity (A549 [8]): Active; Activity (SU-DHL10): >50%; GI50 (OVCAR-8): 1570 nM; Activity (A549 [9]): Active; GI50 (SF-539): 400 nM; GI50 (SK-OV-3): 680 nM; GI50 (HT-29): 420 nM; GI50 (MDA-MB-435): 240 nM; IC50 [10]: 400 nM; GI50 (MCF7): 420 nM; GI50 (HOP-92): 520 nM
